Experimental data taken from ChEMBL document CHEMBL1126707, “Tetrapeptide tachykinin antagonists: synthesis and modulation of the physicochemical and pharmacological properties of a new series of partially cyclic analogs” (J Med Chem, 1993).
Each block holds one compound with its values, some of them ahead of it. Peptide text beside a SMILES is read from it.

How the values were obtained:
[1] = Solubility was evaluated; assay type: physicochemical
[2] = target: Substance-P receptor (Oryctolagus cuniculus); assay: Tested for antagonist activity against NK1 receptor in rabbit vena cava by using substance P (SP) as agonist; conditions: read-out: pA2 (converted)
[3] = target: T1, Neuromedin-K receptor (Rattus norvegicus, UniProt P16177); assay: Tested for antagonist activity against NK-3 receptor in rat portal vein by using Neurokinin B as agonist; assay type: functional; conditions: read-out: pA2 (converted)
T1 sequence (P16177 whole entry): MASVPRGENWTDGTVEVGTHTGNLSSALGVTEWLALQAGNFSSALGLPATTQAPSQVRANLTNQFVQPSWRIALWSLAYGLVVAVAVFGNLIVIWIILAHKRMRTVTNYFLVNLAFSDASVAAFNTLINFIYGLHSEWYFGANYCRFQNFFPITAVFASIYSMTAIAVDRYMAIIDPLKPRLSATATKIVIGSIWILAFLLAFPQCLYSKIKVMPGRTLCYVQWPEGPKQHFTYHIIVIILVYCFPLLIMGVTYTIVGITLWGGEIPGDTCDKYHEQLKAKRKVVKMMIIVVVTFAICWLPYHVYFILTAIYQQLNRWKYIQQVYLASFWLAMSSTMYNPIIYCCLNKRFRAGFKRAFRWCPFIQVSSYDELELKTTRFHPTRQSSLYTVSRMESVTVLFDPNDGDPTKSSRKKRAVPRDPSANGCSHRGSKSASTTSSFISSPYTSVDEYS
Outline: (§1)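 Isolated-organ contractile bioassays: SP on rabbit vena cava (NK-1), neurokinin A on rabbit pulmonary artery (NK-2), neurokinin B on rat portal vein (NK-3); antagonist apparent affinity expressed as pA2 by Schild plot.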

[4] = target: T2, Substance-K receptor (Oryctolagus cuniculus, UniProt P79218); assay: Tested for antagonist activity against NK-2 receptor in rabbit pulmonary artery by using Neurokinin A as agonist; assay type: functional; conditions: read-out: pA2 (converted); outline: as §1
T2 sequence (P79218 whole entry): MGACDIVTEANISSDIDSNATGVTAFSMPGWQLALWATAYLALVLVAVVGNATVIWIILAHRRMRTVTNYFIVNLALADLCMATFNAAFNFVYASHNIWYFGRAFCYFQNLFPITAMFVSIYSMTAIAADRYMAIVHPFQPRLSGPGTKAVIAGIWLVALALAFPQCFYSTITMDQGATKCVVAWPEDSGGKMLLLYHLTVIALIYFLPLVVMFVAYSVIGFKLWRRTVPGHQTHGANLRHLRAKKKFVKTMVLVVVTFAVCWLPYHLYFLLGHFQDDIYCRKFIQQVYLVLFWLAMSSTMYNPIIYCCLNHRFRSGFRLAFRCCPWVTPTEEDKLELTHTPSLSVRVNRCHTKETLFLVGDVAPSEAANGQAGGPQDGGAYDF

[5] = (§2) Binding affinity by displacement of tritiated substance P from its binding sites on membrane preparations from rat brain; assay type: tissue-based
[6] = (§3) Binding affinity by displacement of tritiated substance P from its binding sites on membrane preparations from mouse brain; assay type: tissue-based
[7] = test system: Mus musculus; assay: Tested for antinociceptive activity against mouse hotplate test for 10 min after intravenous injection at 0.5 mg/kg
[8] = target: T3, Substance-K receptor (Rattus norvegicus, UniProt P16610); assay: Tested for binding affinity against rat NK-2 receptor transfected on CHO cells using [125I]-His] NKA as radioligand; assay type: cell-based
T3 sequence (P16610 whole entry): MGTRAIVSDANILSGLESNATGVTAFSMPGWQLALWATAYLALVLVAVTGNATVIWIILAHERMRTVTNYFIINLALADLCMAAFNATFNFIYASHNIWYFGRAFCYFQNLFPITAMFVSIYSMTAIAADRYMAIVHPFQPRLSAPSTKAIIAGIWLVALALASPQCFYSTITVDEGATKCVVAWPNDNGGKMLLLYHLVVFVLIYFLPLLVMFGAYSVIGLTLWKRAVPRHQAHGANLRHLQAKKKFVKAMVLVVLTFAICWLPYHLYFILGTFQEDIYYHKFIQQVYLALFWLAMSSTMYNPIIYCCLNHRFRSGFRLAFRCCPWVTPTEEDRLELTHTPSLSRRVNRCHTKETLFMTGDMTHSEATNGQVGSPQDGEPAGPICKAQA

[9] = target: T4, Substance-K receptor (Homo sapiens, UniProt P21452); assay: Tested for binding affinity against human NK-2 receptor transfected on CHO cells using [125I]-His] NKA as radioligand; assay type: cell-based
T4 sequence (P21452 whole entry): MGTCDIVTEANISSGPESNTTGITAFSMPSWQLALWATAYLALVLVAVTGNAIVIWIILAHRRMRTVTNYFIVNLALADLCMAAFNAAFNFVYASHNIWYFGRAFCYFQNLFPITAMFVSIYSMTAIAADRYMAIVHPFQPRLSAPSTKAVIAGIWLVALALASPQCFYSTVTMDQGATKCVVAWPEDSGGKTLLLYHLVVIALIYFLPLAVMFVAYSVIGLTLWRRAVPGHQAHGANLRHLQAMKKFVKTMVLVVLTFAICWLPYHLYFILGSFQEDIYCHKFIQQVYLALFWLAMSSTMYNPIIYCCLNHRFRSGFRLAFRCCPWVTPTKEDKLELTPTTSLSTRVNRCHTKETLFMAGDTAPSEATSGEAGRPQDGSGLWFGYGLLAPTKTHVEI

[10] = test system: Mus musculus; assay: Tested for antinociceptive activity against mouse hotplate test for 60 min after oral administration of 40 mg/kg; assay type: functional
Outline: (§4)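 Male CD1 mice (25-30 g) on a 55 ± 0.2 °C plate; forepaw-licking latency measured 60 min after oral 40 mg/kg given in water (soluble) or 0.2% hydroxypropylcellulose (insoluble); % increase of reaction time versus vehicle controls; groups of 12 animals; Dunnett t-test.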

[11] = species on record: Rattus norvegicus; assay: as §2
[12] = species on record: Mus musculus; assay: as §3
[13] = target: Substance-P receptor (Homo sapiens, UniProt P25103); assay: Tested for binding affinity against human NK-1 receptor transfected on CHO cells using [125I]-Tyr] SP as radioligand; assay type: cell-based
[14] = target: T3, Substance-K receptor; assay: Tested for the binding affinity against rat neurokinin-2 (NK-2) receptor transfected on CHO cells using [125I]-His] NKA as radioligand; assay type: cell-based
[15] = test system: Mus musculus; assay: Tested for antinociceptive activity in hot plate test at 60 min after 40 mg/kg oral administration in mouse; insoluble; assay type: functional, organism-based; parameters: dose 40 mg/kg; conditions: at 40 mg/kg; outline: as §4
[16] = target: Substance-P receptor (Oryctolagus cuniculus); assay: Tested for antagonist activity against NK1 receptor in rabbit vena cava by using substance P (SP) as agonist; conditions: read-out: pA2 (converted); remark: listed apart in the source
[17] = target: Substance-P receptor (Rattus norvegicus, UniProt P14600); assay: Tested for the binding affinity against rat neurokinin-1 (NK-1) receptor transfected on CHO cells using [125I]-Tyr] SP as radioligand; assay type: cell-based
[18] = test system: Mus musculus; assay: Tested for antinociceptive activity in hot plate test at 10 min after 0.5 mg/kg intravenous administration in mouse; insoluble; assay type: functional, organism-based; parameters: dose 0.5 mg/kg; conditions: at 0.5 mg/kg
[19] = test system: Mus musculus; assay: Tested for antinociceptive activity against mouse hotplate test for 60 min after oral administration of 40 mg/kg (P*<0.05); assay type: functional; outline: as §4
[20] = species on record: Rattus norvegicus; assay: Tested for its ability to promote degranulation of rat peritoneal mast cells at 0.1 mM or lower; No degranulation; assay type: functional, cell-based
Outline: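 Peritoneal mast cells lavaged from male Sprague-Dawley rats (350-400 g), buffer pH 6.8, 2 × 10^4 cells/mL, preincubated 10 min at 37 °C, then exposed to compound (10^-7 to 10^-4 M, in water or DMSO) 10 min at 37 °C; iced, centrifuged; histamine in supernatant and pellet measured fluorimetrically with o-phthalaldehyde, as % of total.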

[21] = test system: Mus musculus; assay: Tested for antinociceptive activity against mouse hotplate test for 10 min after intravenous injection at 0.5 […] (P*<0.05); assay type: functional

Sequence of Substance-P receptor (Rattus norvegicus, UniProt P14600) (P14600 whole entry): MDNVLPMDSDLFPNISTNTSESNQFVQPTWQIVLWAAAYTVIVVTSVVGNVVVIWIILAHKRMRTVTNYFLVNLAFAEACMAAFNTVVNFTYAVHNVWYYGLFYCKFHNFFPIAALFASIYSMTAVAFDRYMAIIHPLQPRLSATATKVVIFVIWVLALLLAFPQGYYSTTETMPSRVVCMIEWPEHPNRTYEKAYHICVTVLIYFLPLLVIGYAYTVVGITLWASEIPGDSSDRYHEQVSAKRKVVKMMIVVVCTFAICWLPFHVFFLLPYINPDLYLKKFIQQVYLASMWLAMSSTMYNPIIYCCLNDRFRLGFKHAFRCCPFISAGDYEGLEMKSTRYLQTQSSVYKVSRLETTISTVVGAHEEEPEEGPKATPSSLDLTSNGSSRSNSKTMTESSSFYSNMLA
Sequence of Substance-P receptor (Homo sapiens, UniProt P25103) (P25103 whole entry): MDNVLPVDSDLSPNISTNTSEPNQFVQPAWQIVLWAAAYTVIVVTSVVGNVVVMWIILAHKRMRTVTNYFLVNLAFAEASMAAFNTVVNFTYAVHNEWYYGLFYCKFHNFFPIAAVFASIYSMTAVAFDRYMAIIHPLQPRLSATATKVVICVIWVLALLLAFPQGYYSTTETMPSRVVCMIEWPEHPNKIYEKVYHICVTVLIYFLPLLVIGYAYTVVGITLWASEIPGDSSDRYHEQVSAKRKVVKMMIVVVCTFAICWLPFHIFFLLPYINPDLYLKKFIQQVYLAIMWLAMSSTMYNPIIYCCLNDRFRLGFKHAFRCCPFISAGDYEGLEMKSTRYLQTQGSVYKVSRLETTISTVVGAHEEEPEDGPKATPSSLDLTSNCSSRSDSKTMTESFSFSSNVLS

solubility [1]: < 10 µg/mL
Kb [2]: 12600 nM
Kb [3]: 12600 nM
Kb [4]: 15800 nM
SMILES: CCCCCCCC(=O)n1cc(C[C@@H](NC(=O)C[C@@H]2NC(=O)[C@@H]3C4CCC(CC4)N3C2=O)C(=O)N[C@@H](Cc2ccccc2)C(=O)N(C)Cc2ccccc2)c2ccccc21

Ki [5]: 750 nM
Ki [6]: 750 nM
SMILES: CSCC[C@@H](NC(=O)[C@H](CC(C)C)NC(=O)CNC(=O)[C@H](Cc1ccccc1)NC(=O)[C@H](Cc1ccccc1)NC(=O)[C@H](CCC(N)=O)NC(=O)[C@H](CCC(N)=O)NC(=O)[C@@H]1CCCN1)C(N)=O

solubility [1]: < 10 µg/mL
IC50 [8]: 489 nM
IC50 [9]: 79 nM
Kb [3]: 7940 nM
Kb [4]: 10000 nM
SMILES: CN(Cc1ccccc1)C(=O)[C@H](Cc1ccccc1)NC(=O)[C@@H](Cc1cn(C)c2ccccc12)NC(=O)C[C@@H]1NC(=O)[C@@H]2C3CCC(CC3)N2C1=O
Increase [7]: 17%
Increase [10]: 10%

Ki [11]: 2600 nM
Kb [3]: 631 nM
Ki [12]: 2600 nM
SMILES: CC(C)C[C@H](NC(=O)[C@H](CC(C)C)NC(=O)[C@@H](Cc1c[nH]c2ccccc12)NC(=O)[C@H](Cc1ccccc1)NC(=O)[C@@H](Cc1c[nH]c2ccccc12)NC(=O)[C@H](CCC(N)=O)NC(=O)[C@H](CCC(N)=O)NC(=O)[C@@H]1CCCN1C(=O)[C@H](CCCCN)NC(=O)[C@@H]1CCCN1C(=O)[C@H](N)CCCN=C(N)N)C(N)=O (HELM PEPTIDE1{[dR].P.K.P.Q.Q.[dW].F.[dW].L.L.[am]}$$$$V2.0)

IC50 [13]: 6 nM
IC50 [14]: 824 nM
Ki [11]: 320 nM
IC50 [9]: 99 nM
Kb [16]: 79.4 nM
Kb [3]: 1580 nM
IC50 [17]: 3400 nM
Kb [4]: 3980 nM
Ki [12]: 320 nM
SMILES: CC(=O)N[C@H](C(=O)N[C@H](Cc1cn(C=O)c2ccccc12)C(=O)N[C@@H](Cc1ccccc1)C(=O)N(C)Cc1ccccc1)C(C)O (some centres undefined)
Increase [15]: Insoluble
Increase [18]: Insoluble

solubility [1]: < 10 µg/mL
Kb [2]: 50.1 nM
Kb [3]: 100 nM
Kb [4]: 126 nM
SMILES: CC(=O)n1cc(C[C@@H](NC(=O)C[C@@H]2NC(=O)[C@@H]3C4CCC(CC4)N3C2=O)C(=O)N[C@@H](Cc2ccccc2)C(=O)N(C)Cc2ccccc2)c2ccccc21

solubility [1]: < 10 µg/mL
IC50 [8]: 142 nM
IC50 [9]: 17 nM
IC50 [20]: Not Active
Kb [3]: 12600 nM
Kb [4]: 12600 nM
SMILES: CN(Cc1ccccc1)C(=O)[C@H](Cc1ccccc1)NC(=O)[C@@H](Cc1cn(C=O)c2ccccc12)NC(=O)C[C@@H]1NC(=O)[C@@H]2C3CCC(CC3)N2C1=O
Increase [19]: 33%
Increase [21]: 51%
